Rows were chosen to be rich in hits. Some 3% of all compounds tested hit in one or more screens of this group.
Cl transport mod = KCC2 cotransporter modulators, thallium flux, primary screen, cell-based, HEK293 KCC2, FluoZin-2 fluorescence, MLSMR; Solute carrier family 12 member 5 (Homo sapiens), Q9H2X9; KCC2 cells, thallium flux FluoZin-2 fluorescence; B-score of Tl+ flux slope (higher = more flux/activation; lower = inhibition) at 10 µM; 2.2% of 190,000 active; AID 1456, 2008;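 active = thallium flux slope and its plate-corrected score both differing from the plate sample mean at a set confidence after two filtering rounds, in either direction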;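 also: slope of fluorescence scaled to starting intensity during 10 to 20 s after thallium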
PKD1 inh = inhibitors of human PKD1 kinase, biochemical, fluorescence polarization; Serine/threonine-protein kinase D1 (Homo sapiens), Q15139; PKD1 kinase fluorescence polarization assay; inhibition, % (concentration not given with the values); 0.056% of 200,000 active; in the data active = inhibition above about 50%
ROMK mod = ROMK potassium channel modulators, primary screen, cell-based, thallium flux, MLSMR library. ATP-sensitive inward rectifier potassium channel 1 (Homo sapiens), P48048. Tet-inducible ROMK, thallium flux fluorescence; actives lie on both sides. B-score at 10 µM. 2% of 130,000 active. AID 1918, 2009;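 active = signal ratio slope over the read window, or its plate-corrected B-score, at least 3 SD from the plate mean, either direction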;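 also: B-score of the F/F0 ratio slope over 7 to 12 s after thallium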
Target sequence (P48048 whole entry, looked up): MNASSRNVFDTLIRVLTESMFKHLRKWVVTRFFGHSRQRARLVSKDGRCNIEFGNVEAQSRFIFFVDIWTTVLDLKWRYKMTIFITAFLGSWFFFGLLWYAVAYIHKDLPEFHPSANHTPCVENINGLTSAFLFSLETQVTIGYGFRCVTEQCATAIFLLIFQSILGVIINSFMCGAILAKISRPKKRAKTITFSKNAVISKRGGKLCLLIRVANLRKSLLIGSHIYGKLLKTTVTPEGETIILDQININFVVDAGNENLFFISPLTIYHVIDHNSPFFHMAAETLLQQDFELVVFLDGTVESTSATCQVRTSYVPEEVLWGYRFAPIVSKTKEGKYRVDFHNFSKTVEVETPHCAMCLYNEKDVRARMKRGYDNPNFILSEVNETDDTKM
Rad51 HR inh = human RAD51 strand exchange inhibitors, primary screen, biochemical, fluorescence; AID 1385, 2008; inhibition, % at 10 µM; 0.085% of 200,000 active; DNA repair protein RAD51 homolog 1 (Homo sapiens), Q06609; hRad51 DNA strand exchange, fluorescence dequenching;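 active = inhibition above 40% at the single screening dose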
Target sequence (Q06609 whole entry, looked up): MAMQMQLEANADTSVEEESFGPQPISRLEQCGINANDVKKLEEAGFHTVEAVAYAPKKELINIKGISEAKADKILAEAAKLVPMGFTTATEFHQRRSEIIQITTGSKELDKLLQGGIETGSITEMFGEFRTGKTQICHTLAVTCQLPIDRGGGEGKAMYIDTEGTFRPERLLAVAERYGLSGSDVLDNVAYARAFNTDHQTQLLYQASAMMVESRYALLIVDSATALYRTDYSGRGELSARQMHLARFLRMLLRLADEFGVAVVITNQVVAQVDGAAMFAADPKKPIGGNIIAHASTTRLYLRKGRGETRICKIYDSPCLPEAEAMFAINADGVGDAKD
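Test system: preformed human Rad51 ssDNA filaments; also added: Donor/quencher-labelled 47-bp dsDNA substrate; doses: 10 µM final, single point; times: 37 °C 15-min filament assembly, 30-min compound preincubation, 15-min exchange; detection: FRET fluorescence dequenching, excitation 485 nm, emission 520 nm; read-out basis: Fluorescence-based percent inhibition, control- and blank-normalised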
KCC2 sec1 = KCC2 modulators in sodium-free buffer, confirmation, cell-based, HEK293 KCC2, thallium flux, secondary assay; shares compounds with Cl transport mod; FluoZin2 fluorescence; stronger effect = higher value; normalised thallium flux (F/F0 slope) at 10 µM; 15% of 3,700 active; AID 1713, 2009;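 active = thallium flux slope above the same plate's solvent-only control mean plus 3 SD; inconclusive = the two replicate wells disagree; inactive = no significant difference from solvent-only control wells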
KCC2 bumet counter = thallium flux persisting under bumetanide in KCC2 cells, confirmation, counter-screen for KCC2 modulator project, cell-based, HEK293 KCC2, FluoZin2, secondary assay 3; shares compounds with Cl transport mod; HEK293-KCC2 + bumetanide/ouabain; stronger effect = higher value; normalized thallium flux at 10 µM; 49% of 3,700 active;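 active = thallium entry rate above the same plate's blocked-transporter control wells by more than 3 SD; inconclusive = the two repeat wells disagree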;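 also: raw slope of fluorescence over initial fluorescence between 10 and 20 s after thallium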
KCC2 sec2 = KCC2 modulators without ouabain present, confirmation, cell-based, HEK293 KCC2, thallium flux, FluoZin2, secondary assay 2. 23% of 3,700 active. AID 1715, 2009. normalized thallium flux at 10 µM. shares compounds with Cl transport mod. thallium flux FluoZin2 fluorescence; actives lie on both sides; F/F0 rise rate, 10–20 s post-thallium;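 active = thallium flux slope more than 3 SD above or below the plate's solvent-only control mean, mostly below; inconclusive = the two repeat wells disagreed; inactive = no significant shift from solvent-only controls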
HEK293 Tl flux = thallium flux modulation in parental HEK cells, confirmation, counter-screen for KCC2 modulator project, cell-based, counterscreen 1 | thallium flux rate (normalised fluorescence) at 10 µM | 46% of 3,700 active | shares compounds with Cl transport mod | HEK293 parental cells, thallium flux FluoZin2, ouabain; baseline-ratio fluorescence slope, 10–20 s after thallium;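 active = thallium flux rate significantly above the same plate's solvent-only control wells, beyond their mean plus 3 SD; inconclusive = the two replicate wells gave conflicting results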
KCC2 retest ouab = KCC2 inhibitors and activators, ouabain retest, confirmation, HEK-KCC2 cells; raw Tl+ flux slope (below DMSO = inhibition, above = activation) at 10 µM; 48% of 3,700 active; shares compounds with Cl transport mod; HEK293-KCC2, thallium flux FluoZin2 fluorescence; bidirectional: low = inhibitor, high = activator;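 active = thallium flux slope beyond 3 SD from same-plate DMSO control mean in most replicates, usually higher, sometimes lower; inconclusive = repeat tests gave conflicting results; inactive = no significant difference from controls in most replicates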;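 also: slope of initial-normalized fluorescence between seconds 10 and 20 after thallium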
HEK counter2 = native HEK Tl+ uptake effects, second counter-screen – HEK cells, counterscreen 2, counter-screen for KCC2 modulator project, confirmation; HEK293 parental, thallium flux FluoZin-2 fluorescence slope; AID 1718, 2009; thallium flux slope at 10 µM; shares compounds with Cl transport mod; 33% of 3,700 active;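 active = thallium flux slope above the same plate's solvent-control mean plus 3 SD in both duplicate wells; inconclusive = duplicate wells that disagreed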;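 also: run without ouabain in cells lacking the KCC2 cotransporter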
Large screens that a line does not name were inactive (follow-up assays come after a bar, where shown).

Cc1cccc(C(=O)Nc2nnc(-c3cccnc3)o2)c1	Cl transport mod 4.6 | KCC2 sec1 inactive | KCC2 bumet counter 0.0093 | KCC2 sec2 inactive | HEK293 Tl flux 0.0099 | KCC2 retest ouab inactive | HEK counter2 inconclusive
COc1ccc(/C=C/C(=O)NC(=S)NNC(=O)c2c(-c3ccccc3)noc2C)cc1	Cl transport mod 7.1 | KCC2 sec1 0.013 | KCC2 bumet counter 0.037 | KCC2 sec2 inactive | HEK293 Tl flux 0.018 | KCC2 retest ouab inconclusive | HEK counter2 0.012
CCOc1ccc(Nc2n[nH]c(=S)s2)cc1	Cl transport mod -5.3 (no result: ROMK mod) | KCC2 sec1 inconclusive | KCC2 bumet counter inactive | KCC2 sec2 0.02 | HEK293 Tl flux inactive | KCC2 retest ouab inconclusive | HEK counter2 inactive
O=C(CSc1nnnn1-c1ccccc1)CSc1nnnn1-c1ccccc1	none (no result: Cl transport mod, ROMK mod) | KCC2 sec1 inactive | KCC2 bumet counter inactive | KCC2 sec2 inactive | HEK293 Tl flux inconclusive | KCC2 retest ouab 0.026 | HEK counter2 inactive
O=C(Cn1c2c(c(-c3ccccc3Cl)cc1=O)CCC2)NCCCN1CCOCC1	none (no result: PKD1 inh)
O=C(N/N=C/c1cn(-c2ccccc2)nc1-c1ccccc1)c1ccco1	none (no result: ROMK mod)
COc1ccc(C)cc1NC(=O)CSc1nnc(-c2ccco2)n1N	none (no result: ROMK mod)
CC(C)(O)CC[C@@H](O)[C@](C)(O)[C@H]1CC[C@@]2(O)C3=CC(=O)[C@@H]4C[C@@H](O)[C@@H](O)C[C@]4(C)C3CC[C@]12C (stereo partly drawn)	none (no result: ROMK mod)
OCCN1CCN(Cc2cc(Cl)c3cccnc3c2O)CC1	none
CCCCn1c(-c2csc(CC)c2)n[nH]c1=S	Cl transport mod 14.2 (no result: ROMK mod) | KCC2 sec1 0.012 | KCC2 bumet counter 0.0539 | KCC2 sec2 inactive | HEK293 Tl flux 0.0221 | KCC2 retest ouab 0.0443 | HEK counter2 0.0124
COc1cccc(C(=O)Nc2nnc(-c3cccs3)o2)c1	Cl transport mod 5.3 (no result: ROMK mod) | KCC2 sec1 inactive | KCC2 bumet counter 0.023 | KCC2 sec2 inactive | HEK293 Tl flux 0.018 | KCC2 retest ouab 0.029 | HEK counter2 0.016
O=C(C1=NOC(CNc2ncc(C(F)(F)F)cc2Cl)C1)N1CCOCC1 (stereo not drawn)	none
C/C(=N\NC(=O)CN1CCN(Cc2ccc(C)cc2)CC1)c1ccncc1	none
CC(C#N)Sc1ncnc2sc3c(c12)CCC3 (stereo not drawn)	Cl transport mod 4.2 (no result: ROMK mod) | KCC2 sec1 inconclusive | KCC2 bumet counter 0.032 | KCC2 sec2 inactive | HEK293 Tl flux 0.017 | KCC2 retest ouab inactive | HEK counter2 0.013
CCOc1cc(/C=C(/C#N)c2ccc(F)cc2)ccc1OCc1ccc(C(=O)O)o1	Cl transport mod -4.9 | KCC2 sec1 inactive | KCC2 bumet counter inactive | KCC2 sec2 0.024 | HEK293 Tl flux 0.0055 | KCC2 retest ouab 0.012 | HEK counter2 inconclusive
O=c1c(-c2ccc(F)cc2)coc2cc(O)ccc12	Cl transport mod -5.76 (no result: ROMK mod) | KCC2 sec1 inactive | KCC2 bumet counter inactive | KCC2 sec2 inactive | HEK293 Tl flux inactive | KCC2 retest ouab 0.0206 | HEK counter2 inconclusive
O=C(O)/C=C/c1ccc(S(=O)(=O)NCc2cccnc2)cc1	Cl transport mod 3.8 (no result: PKD1 inh, ROMK mod) | KCC2 sec1 inactive | KCC2 bumet counter inactive | KCC2 sec2 inactive | HEK293 Tl flux inactive | KCC2 retest ouab inactive | HEK counter2 inactive
COC(=O)c1sccc1NS(=O)(=O)c1ccc(OC)cc1	none (no result: Cl transport mod) | KCC2 sec1 inactive | KCC2 bumet counter 0.013 | KCC2 sec2 inactive | HEK293 Tl flux 0.012 | KCC2 retest ouab inconclusive | HEK counter2 0.015
COc1ccc(C(=O)CSc2nnnn2Cc2ccccc2)cc1	Cl transport mod -6.4 | KCC2 sec1 inactive | KCC2 bumet counter 0.0074 | KCC2 sec2 0.025 | HEK293 Tl flux inactive | KCC2 retest ouab inconclusive | HEK counter2 inactive
COc1ccc(S(=O)(=O)N2CCc3ccccc32)cc1C(=O)OCc1c(C)noc1C	none (no result: ROMK mod)
Cc1ccc(N2NC(C)(c3cccs3)NC2=S)cc1 (stereo not drawn)	none (no result: Rad51 HR inh)
COc1ccc(COc2ccccc2C(=O)Nc2ccccn2)cc1[N+](=O)[O-]	none
CN(C)S(=O)(=O)c1ccc(Cl)c(NC(=O)CSc2nc3ccccc3c(=O)n2CCCN2CCOCC2)c1	none (no result: ROMK mod)
O=C(Cc1ccccc1)NNC(=S)NC(=O)c1cccs1	Cl transport mod 6.8 (no result: PKD1 inh, ROMK mod, Rad51 HR inh) | KCC2 sec1 inactive | KCC2 bumet counter 0.014 | KCC2 sec2 inactive | HEK293 Tl flux 0.015 | KCC2 retest ouab inconclusive | HEK counter2 0.018
O=C(NC(=O)c1ccncc1)NC(c1ccccc1)c1ccccc1	Cl transport mod -4.8 (no result: ROMK mod) | KCC2 sec1 inactive | KCC2 bumet counter inactive | KCC2 sec2 inactive | HEK293 Tl flux inconclusive | KCC2 retest ouab inactive | HEK counter2 inactive
O=C(CCn1c2c(c3ccccc31)CCCC2)NNC(=O)c1ccccc1[N+](=O)[O-]	none (no result: ROMK mod)
CCCCSC(=S)NC1CCS(=O)(=O)C1 (stereo not drawn)	none
O=C(NC(=S)N(Cc1ccccc1)Cc1ccccc1)C1CCCCC1	none
COc1cc(C(=S)N2CCCC2)cc(OC)c1O	Cl transport mod -3.59 | KCC2 sec1 inactive | KCC2 bumet counter inactive | KCC2 sec2 inactive | HEK293 Tl flux inactive | KCC2 retest ouab inactive | HEK counter2 inactive
CCOc1ccccc1CNC(=O)C1CCN(c2nc3ccccc3o2)CC1	none (no result: Cl transport mod, Rad51 HR inh) | KCC2 sec1 inactive | KCC2 bumet counter inconclusive | KCC2 sec2 inconclusive | HEK293 Tl flux inactive | KCC2 retest ouab inactive | HEK counter2 inactive
CCOC(=O)COc1ccc2ccccc2c1/C=C/[N+](=O)[O-]	none
O=S(=O)(c1ccc(Oc2ncnc3scc(-c4ccccc4)c23)cc1)N1CCOCC1	none (no result: ROMK mod)

Bioassay records from PubChem BioAssay.
